Measurements from ChEMBL document CHEMBL2169848, “Synthesis physicochemical profile and PAMPA study of new NO-donor edaravone co-drugs” (Bioorg Med Chem, 2012).
Calls of active or inactive are those of the source. No cut-off for these calls is given here.

Experiments:
[1] = Half life in 5% DMSO/0.1 M KCl by RP-HPLC analysis; type: physicochemical; settings: for half-life: 5% DMSO/0.1 M KCl
Outline: (§1)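 10 mM DMSO stock added to water with 0.1 M KCl to give 5% DMSO (v/v), then filtered. Room temperature. Compound followed by RP-HPLC (C18, methanol/water gradient, 240 nm), calibration 1–200 µM. Half-life from n = 3.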

[2] = Half life in 0.1 M HCl/MeOH 60/40 (v/v) mixture by RP-HPLC analysis; type: physicochemical
Outline: (§2)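 Methanolic compound solution (0.5 mM, 2 mL) diluted to 10 mL with 0.1 M HCl/MeOH 60/40 (v/v) and kept at 37 °C. Aliquots taken at intervals and analysed by RP-HPLC (C18, acetonitrile/water gradient, 240 nm) with calibration over 1–200 µM. Half-life from n = 3.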

[3] = Half life in human serum at 250 uM by RP-HPLC analysis; type: ADME, cell-free
Outline: (§3)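 Compound added from a 10 mM methanol stock to human serum (male AB plasma) at 37 °C, final 250 µM. Aliquots taken at intervals and deproteinized with acetonitrile containing 0.1% TFA, then centrifuged and filtered. Analysed by RP-HPLC. Half-life from n = 3.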

[4] = Half life in Wistar rat liver homogenate at 200 uM by RP-HPLC analysis; type: ADME, tissue-based
Outline: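 Liver from male Wistar rats (200–250 g), 20% homogenate spun at 8000g. Incubated at 37 °C in Tris-HCl/KCl 100/150 mM, pH 7.4, with 6.4 mg protein/mL, 2 mM GSH and 1 mM NADPH. Compound 200 µM final, added from a 10 mM acetonitrile stock. Aliquots deproteinized with cold acetonitrile and analysed by RP-HPLC. Half-life from n = 3.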

[5] = tested on: Liver; test: Induction of nitrite production in Wistar rat liver homogenate at 200 uM by griess method; type: functional, tissue-based; settings: TDE = time-dependent effect
Outline: (§4)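 Male Wistar rat liver homogenate (6.4 mg protein/mL; 2 mM GSH, 1 mM NADPH; Tris-HCl/KCl pH 7.4; 37 °C) with compound at 200 µM final. Deproteinized filtrate mixed with Griess reagent: nitrite after 10 min at 37 °C; nitrite+nitrate after VCl3 reduction, 45 min at 37 °C. Absorbance at 540 nm, calibration 1–100 µM. Expressed as %mol per mol compound, n = 3.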

[6] = tested on: Liver; test: Induction of nitrate production in Wistar rat liver homogenate at 200 uM by griess method; type: functional, tissue-based; settings: TDE = time-dependent effect; outline: as §4
[7] = tested on: Mus musculus; test: Induction of nitrite release in mouse assessed as nitrite AUC (0 to 24 hrs) at 10 mg/kg, po measured over 24 hrs by LC-MS/MS analysis; type: organism-based; set-up: time < 24 hr, dose 10 mg/kg, route oral; settings: in vivo
Outline: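 Mice dosed orally at 10 mg/kg in imwitor742/tween80 50/50; blood drawn at fixed times over 24 h and precipitated with 3 volumes acetonitrile. Nitrite converted to naphtotriazole with DAN (1 mM, 10 µL per 200 µL sample) at room temperature and measured by LC-MS/MS against a 0.01-10 µM NAT calibration; basal level and conversion factor from spikes; AUC0-24h.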

[8] = Lipophilicity, log P of the compound in octanol-buffer at pH 7 by HPLC analysis; type: physicochemical
Outline: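 Retention measured by isocratic RP-HPLC on an RP-amide-C16 column at 30 °C. Mobile phase was pH 7.0 phosphate buffer/methanol, 30–70%, ionic strength 20 mM; uracil used as dead-time marker. log kw extrapolated from at least four methanol ratios, each injected at least three times. Converted to logPoct via a reference line of 63 compounds.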

[9] = tested on: Thoracic aorta; test: Vasodilatory activity in Wistar rat denuded thoracic aorta assessed as inhibition of L-phenylephrine-induced contraction; type: functional, tissue-based
Outline: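 Endothelium-denuded thoracic aorta strips from male Wistar rats (180–200 g) in gassed Krebs-type buffer at 37 °C, pH 7.4. Strips equilibrated 1.5 h, then contracted with 1 µM L-phenylephrine. Cumulative concentrations added at plateau and isometric tension recorded. EC50 (±SEM) in µM from at least five experiments.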

[10] = tested on: Thoracic aorta; test: Vasodilatory activity in Wistar rat thoracic aorta assessed as inhibition of L-phenylephrine-induced contraction in presence of 1 uM 1H-[1,2,4]oxadiazolo[4,3-a]quinoxalin-1-one; type: functional, tissue-based
Outline: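 Same rat aorta strip protocol with 1 µM L-phenylephrine precontraction. 1 µM ODQ was added 5 min before contraction, pre-incubating for at least 30 min before the vasodilator. Isometric recording; EC50 (±SEM) in µM from at least five experiments.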

[11] = tested on: Liver; test: Induction of nitrate production in Wistar rat liver homogenate at 200 uM after 5 hrs by griess method; type: functional, tissue-based; outline: as §4
[12] = tested on: Liver; test: Induction of nitrite production in Wistar rat liver homogenate at 200 uM after 5 hrs by griess method; type: functional, tissue-based; outline: as §4
[13] = Permeability of the compound by PAMPA-HDM method; type: ADME
Outline: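 96-well polycarbonate filters impregnated with 5% hexadecane in hexane. Donor held compound in water with 5% DMSO and 100 mM KCl; acceptor held the same medium. Incubated at room temperature with shaking at 150 rpm for 1–6 h. Both compartments quantified by RP-HPLC. logPe and retention R calculated with correction for hydrolysis; membrane integrity checked by electrical resistance.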

[14] = tested on: Serum; test: Stability in human serum at 250 uM by RP-HPLC analysis; type: ADME, cell-free; outline: as §3
[15] = Stability in 5% DMSO/0.1 M KCl by RP-HPLC analysis; type: physicochemical; outline: as §1
[16] = Stability in 0.1 M HCl/MeOH 60/40 (v/v) mixture by RP-HPLC analysis; type: physicochemical; settings: buffer; outline: as §2

Compound: Cc1cc(OC(=O)C(C)(C)CCCCO[N+](=O)[O-])n(-c2ccccc2)n1
- half-life [1]: 1320 min
- half-life [2]: 1440 min
- half-life at 250 µM [3]: 13.3 min
- half-life at 200 µM [4]: 2 min
- Activity [5]: tde
- Activity [6]: tde
- AUC [7]: 1790 µM·min
- logD [8]: 4.3
- EC50 [9]: 11 µM
- inhibition [9]: Dose-dependent effect
- EC50 [10]: > 100 µM

Compound: Cc1cc(OC(=O)c2ccc(CC(CO[N+](=O)[O-])O[N+](=O)[O-])cc2)n(-c2ccccc2)n1 (configuration not stated)
- Activity [11]: Active
- Activity [12]: Active
- t1/2 [1]: ND(Insoluble)
- half-life [2]: 480 min
- half-life at 250 µM [3]: 7.1 min
- half-life at 200 µM [4]: < 1 min
- logD [8]: 4.88
- log Pe [13]: ND(Insoluble)

Compound: Cc1cc(OC(=O)CCCC(CO[N+](=O)[O-])O[N+](=O)[O-])n(-c2ccccc2)n1 (configuration not stated)
- half-life [1]: 600 min
- half-life [2]: 42 min
- half-life at 250 µM [3]: < 1 min
- half-life at 200 µM [4]: < 1 min
- logD [8]: 3.95

Compound: CC(C)(CCC(CO[N+](=O)[O-])O[N+](=O)[O-])C(=O)O (configuration not stated)
- EC50 [9]: 4.2 µM
- inhibition [9]: Dose-dependent effect
- EC50 [10]: > 100 µM

Compound: O=C(O)c1ccc(CC(CO[N+](=O)[O-])O[N+](=O)[O-])cc1 (configuration not stated)
- inhibition [9]: Dose-dependent effect
- EC50 [10]: > 100 µM

Compound: O=C(O)CCCCCO[N+](=O)[O-]
- inhibition [9]: Dose-dependent effect
- EC50 [10]: > 100 µM

Compound: O=C(O)c1ccc(OCCCO[N+](=O)[O-])cc1
- inhibition [9]: Dose-dependent effect

Compound: Cc1cc(OC(=O)c2ccc(OCC(CO[N+](=O)[O-])O[N+](=O)[O-])cc2)n(-c2ccccc2)n1 (configuration not stated)
- Activity [11]: Active
- Activity [12]: Active
- t1/2 [1]: ND(Insoluble)
- half-life [2]: 1500 min
- half-life at 250 µM [3]: 7.8 min
- half-life at 200 µM [4]: < 1 min
- logD [8]: 5.14
- log Pe [13]: ND(Insoluble)

Compound: Cc1cc(OC(=O)C(C)(C)CCC(CO[N+](=O)[O-])O[N+](=O)[O-])n(-c2ccccc2)n1 (configuration not stated)
- Activity [11]: Active
- Activity [12]: Active
- half-life [1]: 960 min
- half-life [2]: 600 min
- half-life at 250 µM [3]: 16.2 min
- half-life at 200 µM [4]: 3 min
- Activity [5]: tde
- Activity [6]: tde
- logD [8]: 4.04
- EC50 [9]: 2.5 µM
- inhibition [9]: Dose-dependent effect
- EC50 [10]: > 100 µM

Compound: CC1=NN(c2ccccc2)C(=O)C1 [EDARAVONE]
- Stability [14]: Stable
- Stability [15]: Stable
- Stability [16]: Stable
- logD [8]: 1.44

Compound: Cc1cc(OC(=O)CCCCCO[N+](=O)[O-])n(-c2ccccc2)n1
- half-life [1]: 1860 min
- half-life [2]: 60 min
- half-life at 250 µM [3]: < 1 min
- half-life at 200 µM [4]: < 1 min
- logD [8]: 3.79

Compound: Cc1cc(OC(=O)OCCCO[N+](=O)[O-])n(-c2ccccc2)n1
- half-life [1]: 780 min
- half-life [2]: 84 min
- half-life at 250 µM [3]: < 1 min
- half-life at 200 µM [4]: < 1 min
- AUC [7]: 964 µM·min
- logD [8]: 3.35
